Here are results for four compounds from article PMC2793091 (Biochemistry, 2009).

The conditions of series [1]: pH 10.
The test system of a further series is VAChT. Particulars: cited from earlier work.
For series [2] the following is noted: titration of (±)-vesamicol absorbance at 263 nm; cited from earlier work.
The next series concerns sigma 1 receptors. Particulars: cited from earlier work.
The test system of the next series is sigma 2 receptors. The conditions noted are these: cited from earlier work.
Series [3] concerns postnuclear supernatant from cells not transfected with VAChT. It is filed as binding, rat. The conditions noted are these: five nM [3H]vesamicol. The method in brief:
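Postnuclear supernatant (1500g, 10 min) from untransfected PC12^A123.7 cells, in sucrose/HEPES/DTT buffer pH 7.4. 20 μg protein mixed with iso-osmolal MES/HEPES/AMPSO pH buffer. Started with [³H]vesamicol in potassium tartrate/HEPES/DTT buffer; 10 min, 23°. pH measured just before filtration. Two portions filtered, washed with ice-cold buffer containing 5 μM (±)-vesamicol, scintillation-counted, averaged. Nonspecific binding measured with 5 μM (±)-vesamicol.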

The nature of series [4]: Solubility in binding buffers at different pH.

Where two headings read alike, the source gives them in different places.

As to `Nc1cccc2c1CC(N1CCC(c3ccccc3)CC1)C(O)C2` (racemic) [(±)-ABV, (±)-aminobenzovesamicol], in series [1], the solubility entry is reported as “soluble”. Besides, the “potency relative to (±)-vesamicol” value in the series on VAChT is “about 1000 fold”.
As for “(−)-trans-2-(4-phenylpiperidino)cyclohexanol [(−)-vesamicol]”, the “pKaves (protonated vesamicol)” value in series [2] is 9.0 ± 0.1. For the same compound, the “affinity relative to VAChT” value in the series with sigma 1 receptors and with sigma 2 receptors was “only somewhat less than for VAChT” each time.
On to “(−)-[^3H]trans-2-(4-phenylpiperidino)cyclohexanol [[^3H]vesamicol]”, for which the entries for the “"specific-nonspecific" binding” value in series [3] (high pH) and in series [3] (low pH) were ~ 0.4 pmol/mg and “essentially no”, respectively. Besides, the “pKaves (protonated vesamicol)” value in series [2] is given as 9.0 ± 0.1.
In the case of “(±)-trans-2-(4-phenylpiperidino)cyclohexanol [(±)-vesamicol]”, the solubility entry is listed as “not soluble” in series [4] (200 μM, pH 10 (data not shown)); “soluble” in series [4] (1 mM, acidic and neutral pH).
